In brackets after ≈: the same amount, converted by molar mass.
Tests used:
[1] = test system: Escherichia coli; assay: Minimum inhibitory concentration of compound was determined against Escherichia coli L 1347; assay type: functional
Procedure, shortened: (§1)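 MIC (µg/mL) by microbroth dilution in Iso-Sensitest broth; final inoculum 10^4 cfu/mL; 24 h at 37 °C in air.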

[2] = test system: Salmonella typhimurium; assay: Minimum inhibitory concentration of compound was determined against Salmonella Typhimurium L 35; assay type: functional, Salmonella enterica subsp. enterica serovar Typhimurium; conditions: Salmonella enterica; procedure, shortened: as §1
[3] = test system: Escherichia coli; assay: Minimum inhibitory concentration of compound was determined against Escherichia coli L 1153; assay type: functional; procedure, shortened: as §1
[4] = test system: Escherichia coli; assay: Efficacy of compound administered intravenously against Escherichia coli L 47 Septicemia in mouse; assay type: functional; conditions: iv
Procedure, shortened: (§2)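 Mouse septicemia from intraperitoneal injection of about 10^4 cells of E. coli L 47, about 100 times the 50% lethal dose. Groups of five to eight mice each got a single dose immediately after infection, by the route stated in the line. ED50 in mg/kg was calculated from percent survivors at each dose on day 7 (Spearman-Kärber).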

[5] = test system: Streptococcus pneumoniae; assay: Minimum inhibitory concentration against Streptococcus pneumoniae L 44; assay type: functional
Procedure, shortened: (§3)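 MIC (µg/mL) by microbroth dilution in Todd-Hewitt broth, final inoculum 10^4 cfu/mL, incubated 24 h at 37 °C in air.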

[6] = test system: Escherichia coli; assay: Minimum inhibitory concentration against Escherichia coli L 47; assay type: functional; procedure, shortened: as §1
[7] = test system: Pseudomonas aeruginosa; assay: Minimum inhibitory concentration of compound was determined against Pseudomonas aeruginosa L 1138; assay type: functional; procedure, shortened: as §1
[8] = test system: Serratia marcescens; assay: Minimum inhibitory concentration of compound was determined against Serratia marcescens L 1506; assay type: functional; procedure, shortened: as §1
[9] = test system: Pseudomonas aeruginosa; assay: Minimum inhibitory concentration against Pseudomonas aeruginosa ATCC 10145; assay type: functional; procedure, shortened: as §1
[10] = test system: Bacteroides fragilis; assay: Minimum inhibitory concentration of compound was determined against Bacteroides fragilis L 1011; assay type: functional
Procedure, shortened: (§4)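 Microbroth dilution MIC (µg/mL) in Wilkins-Chalgren broth, final inoculum 10^5 cfu/mL, incubated 48 h in an anaerobic chamber.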

[11] = test system: Staphylococcus epidermidis; assay: Minimum inhibitory concentration against Staphylococcus epidermidis ATCC 12228; assay type: functional; procedure, shortened: as §1
[12] = Association constant to Ac2-L-Lys-D-Ala-D-Ala determined at pH 9; Value ranges from 5E4-7.5E4
[13] = test system: Proteus vulgaris; assay: Minimum inhibitory concentration against Proteus vulgaris ATCC 881; assay type: functional; procedure, shortened: as §1
[14] = test system: Pseudomonas aeruginosa; assay: Minimum inhibitory concentration of compound was determined against Pseudomonas aeruginosa L 1498; assay type: functional; procedure, shortened: as §1
[15] = test system: Enterococcus faecalis; assay: Minimum inhibitory concentration against Enterococcus faecalis ATCC 7080; assay type: functional
Procedure, shortened: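 Microbroth dilution MIC (µg/mL), final inoculum 10^4 cfu/mL, incubated 24 h at 37 °C in air.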

[16] = test system: Klebsiella pneumoniae; assay: Minimum inhibitory concentration of compound was determined against Klebsiella pneumoniae L 1499; assay type: functional; procedure, shortened: as §1
[17] = test system: Enterobacter cloacae; assay: Minimum inhibitory concentration of compound was determined against Enterobacter cloacae L 1504; assay type: functional; procedure, shortened: as §1
[18] = test system: Bacteroides fragilis; assay: Minimum inhibitory concentration of compound was determined against Bacteroides fragilis L 1236; assay type: functional; procedure, shortened: as §4
[19] = test system: Escherichia coli; assay: Minimum inhibitory concentration of compound was determined against Escherichia coli L 1536; assay type: functional; procedure, shortened: as §1
[20] = test system: Pseudomonas aeruginosa; assay: Minimum inhibitory concentration of compound was determined against Pseudomonas aeruginosa L 1348; assay type: functional; procedure, shortened: as §1
[21] = test system: Streptococcus pyogenes; assay: Minimum inhibitory concentration of compound was determined against Streptococcus pyogenes L 49 in mouse; assay type: functional
[22] = test system: Streptococcus pyogenes; assay: Efficacy of compound administered subcutaneously against Streptococcus pyogenes L 49 Septicemia in mouse; assay type: functional; conditions: sc
Procedure, shortened: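 Mice were infected intraperitoneally with about 10^5 Strep. pyogenes L 49 cells, about 100 times the 50% lethal dose. Groups of 5–8 mice were treated once right after challenge, by the route stated in the line. ED50 (mg/kg) was derived from percentage survival at each dose on day 7 (Spearman-Kärber).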

[23] = test system: Enterobacter cloacae; assay: Minimum inhibitory concentration of compound was determined against Enterobacter cloacae L 1485; assay type: functional; procedure, shortened: as §1
[24] = test system: Bacteroides fragilis; assay: Minimum inhibitory concentration of compound was determined against Bacteroides fragilis L 1010; assay type: functional; procedure, shortened: as §4
[25] = test system: Proteus mirabilis; assay: Minimum inhibitory concentration of compound was determined against Proteus mirabilis L 1356; assay type: functional; procedure, shortened: as §1
[26] = test system: Streptococcus pyogenes; assay: Minimum inhibitory concentration against Streptococcus pyogenes L 49; assay type: functional; procedure, shortened: as §3
[27] = test system: Klebsiella pneumoniae; assay: Minimum inhibitory concentration of compound was determined against Klebsiella pneumoniae L 1481; assay type: functional; procedure, shortened: as §1
[28] = test system: Escherichia coli; assay: Minimum inhibitory concentration of compound was determined against Escherichia coli L 1484; assay type: functional; procedure, shortened: as §1
[29] = test system: Staphylococcus haemolyticus; assay: Minimum inhibitory concentration against Staphylococcus haemolyticus L 602; assay type: functional; procedure, shortened: as §1
[30] = test system: Proteus vulgaris; assay: Minimum inhibitory concentration of compound was determined against Proteus vulgaris L 1539; assay type: functional; procedure, shortened: as §1
[31] = test system: Serratia marcescens; assay: Minimum inhibitory concentration of compound was determined against Serratia marcescens L 1488; assay type: functional; procedure, shortened: as §1
[32] = test system: Staphylococcus aureus; assay: Minimum inhibitory concentration against Staphylococcus aureus L 165; assay type: functional; procedure, shortened: as §1
[33] = test system: Escherichia coli; assay: Minimum inhibitory concentration of compound was determined against Escherichia coli L 1513; assay type: functional; procedure, shortened: as §1
[34] = test system: Pseudomonas aeruginosa; assay: Minimum inhibitory concentration of compound was determined against Pseudomonas aeruginosa L 1533; assay type: functional; procedure, shortened: as §1
[35] = test system: Shigella sonnei; assay: Minimum inhibitory concentration of compound was determined against Shigella sonnei L 363; assay type: functional; procedure, shortened: as §1
[36] = test system: Proteus mirabilis; assay: Minimum inhibitory concentration of compound was determined against Proteus mirabilis L 1157; assay type: functional; procedure, shortened: as §1
[37] = test system: Escherichia coli; assay: Minimum inhibitory concentration of compound was determined against Escherichia coli L 1572; assay type: functional; procedure, shortened: as §1
[38] = test system: Shigella dysenteriae; assay: Minimum inhibitory concentration of compound was determined against Shigella dysentariae L155; assay type: functional
[39] = test system: Escherichia coli; assay: Efficacy of compound administered subcutaneously against Escherichia coli L 47 Septicemia in mouse; assay type: functional; conditions: sc; procedure, shortened: as §2
[40] = species on record: Mus musculus; assay: Number of mouse survivors to that of treated with compound; 6 out of 8 survived; assay type: functional
[41] = Association constant determined at pH 9; Value ranges from 5E4-7.5E4; assay type: ADME
[42] = test system: Escherichia coli; assay: Efficacy of compound administered intravenously against Escherichia coli L47 Septicemia in mouse; assay type: functional; conditions: iv; procedure, shortened: as §2
[43] = test system: Escherichia coli; assay: Efficacy of compound administered subcutaneously against Escherichia coli L47 Septicemia in mouse; assay type: functional; conditions: sc; procedure, shortened: as §2
[44] = species on record: Mus musculus; assay: Number of survivors mouse to that of treated with compound; 7 out of 8 survived; assay type: functional

SMILES: NCCCNCCCNCCCNC(=O)[C@H]1NC(=O)[C@H]2NC(=O)[C@H](NC(=O)[C@@H]3NC(=O)[C@H]4NC(=O)[C@@H](Cc5ccc(c(Cl)c5)Oc5cc3cc(c5O)Oc3ccc(cc3Cl)[C@H]2O)NC(=O)[C@H](N)c2ccc(O)c(c2)Oc2cc(O)cc4c2)c2ccc(O)c(c2)-c2c(O)cc(O)cc21
- MIC [1]: 4 µg/mL (≈ 2.92 µM)
- MIC [2]: 4 µg/mL (≈ 2.92 µM)
- MIC [3]: 1 µg/mL (≈ 0.73 µM)
- ED50 [4]: < 40 mg/kg
- MIC [5]: 0.125 µg/mL (≈ 0.0913 µM)
- MIC [6]: 0.5 µg/mL (≈ 0.365 µM)
- MIC [7]: 32 µg/mL (≈ 23.4 µM)
- MIC [8]: 8 µg/mL (≈ 5.84 µM)
- MIC [9]: 2 µg/mL (≈ 1.46 µM)
- MIC [10]: 32 µg/mL (≈ 23.4 µM)
- MIC [11]: 0.016 µg/mL (≈ 0.0117 µM)
- Ka [12]: 75000 M⁻¹
- MIC [13]: 64 µg/mL (≈ 46.7 µM)
- MIC [14]: 64 µg/mL (≈ 46.7 µM)
- MIC [15]: 0.25 µg/mL (≈ 0.183 µM)
- MIC [16]: 8 µg/mL (≈ 5.84 µM)
- MIC [17]: 8 µg/mL (≈ 5.84 µM)
- MIC [18]: 128 µg/mL (≈ 93.5 µM)
- MIC [19]: 2 µg/mL (≈ 1.46 µM)
- MIC [20]: 4 µg/mL (≈ 2.92 µM)
- MIC [21]: 0.06 µg/mL (≈ 0.0438 µM)
- ED50 [22]: 0.72 mg/kg
- MIC [23]: 4 µg/mL (≈ 2.92 µM)
- MIC [24]: 16 µg/mL (≈ 11.7 µM)
- MIC [25]: 32 µg/mL (≈ 23.4 µM)
- MIC [26]: 0.063 µg/mL (≈ 0.046 µM)
- MIC [27]: 4 µg/mL (≈ 2.92 µM)
- MIC [28]: 2 µg/mL (≈ 1.46 µM)
- MIC [29]: 0.063 µg/mL (≈ 0.046 µM)
- MIC [30]: 32 µg/mL (≈ 23.4 µM)
- MIC [31]: 8 µg/mL (≈ 5.84 µM)
- MIC [32]: 0.063 µg/mL (≈ 0.046 µM)
- MIC [33]: 2 µg/mL (≈ 1.46 µM)
- MIC [34]: 64 µg/mL (≈ 46.7 µM)
- MIC [35]: 2 µg/mL (≈ 1.46 µM)
- MIC [36]: 128 µg/mL (≈ 93.5 µM)
- MIC [37]: 2 µg/mL (≈ 1.46 µM)
- MIC [38]: 1 µg/mL (≈ 0.73 µM)
- ED50 [39]: > 200 mg/kg
- Survivors [40]: 6

SMILES: NCCCNCCCNC(=O)[C@H]1NC(=O)[C@H]2NC(=O)[C@H](NC(=O)[C@@H]3NC(=O)[C@H]4NC(=O)[C@@H](Cc5ccc(c(Cl)c5)Oc5cc3cc(c5O)Oc3ccc(cc3Cl)[C@H]2O)NC(=O)[C@H](N)c2ccc(O)c(c2)Oc2cc(O)cc4c2)c2ccc(O)c(c2)-c2c(O)cc(O)cc21
- MIC [5]: 0.125 µg/mL (≈ 0.0953 µM)
- MIC [6]: 1 µg/mL (≈ 0.762 µM)
- MIC [9]: 8 µg/mL (≈ 6.1 µM)
- MIC [11]: 0.032 µg/mL (≈ 0.0244 µM)
- MIC [13]: 32 µg/mL (≈ 24.4 µM)
- MIC [15]: 0.125 µg/mL (≈ 0.0953 µM)
- MIC [21]: 0.13 µg/mL (≈ 0.0991 µM)
- ED50 [22]: 1.65 mg/kg
- MIC [26]: 0.063 µg/mL (≈ 0.048 µM)
- Ka [41]: 50000 M⁻¹
- MIC [29]: 0.125 µg/mL (≈ 0.0953 µM)
- MIC [32]: 0.063 µg/mL (≈ 0.048 µM)

SMILES: NCCCN(CCCN)CCCNC(=O)[C@H]1NC(=O)[C@H]2NC(=O)[C@H](NC(=O)[C@@H]3NC(=O)[C@H]4NC(=O)[C@@H](Cc5ccc(c(Cl)c5)Oc5cc3cc(c5O)Oc3ccc(cc3Cl)[C@H]2O)NC(=O)[C@H](N)c2ccc(O)c(c2)Oc2cc(O)cc4c2)c2ccc(O)c(c2)-c2c(O)cc(O)cc21
- MIC [5]: 0.125 µg/mL (≈ 0.0913 µM)
- MIC [6]: 1 µg/mL (≈ 0.73 µM)
- MIC [9]: 8 µg/mL (≈ 5.84 µM)
- ED50 [42]: < 40 mg/kg
- MIC [11]: 0.008 µg/mL (≈ 0.00584 µM)
- MIC [13]: 128 µg/mL (≈ 93.5 µM)
- MIC [15]: 0.125 µg/mL (≈ 0.0913 µM)
- MIC [21]: 0.06 µg/mL (≈ 0.0438 µM)
- ED50 [22]: 0.72 mg/kg
- MIC [26]: 0.063 µg/mL (≈ 0.046 µM)
- ED50 [43]: 40 mg/kg
- MIC [29]: 0.063 µg/mL (≈ 0.046 µM)
- MIC [32]: 0.125 µg/mL (≈ 0.0913 µM)
- Survivors [44]: 7

Reference: ChEMBL document CHEMBL1125337, “Synthesis and antibacterial activity of a series of basic amides of teicoplanin and deglucoteicoplanin with polyamines” (J Med Chem, 1992)
